A3A deaminase – human APOBEC3A DNA deaminase inhibition | P31941 | inhibition, % at 20 µM | recombinant A3A, FAM/TAMRA ssDNA deamination fluorescence | actives 0.41% (n = 330,000) | AID 493011;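 active = at least 40% inhibition at 20 µM here, with at most 30% in a related deaminase screen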
APOBEC3G inh – inhibitors of human APOBEC3G DNA deaminase | inhibition, % at 20 µM | actives 0.28% (n = 330,000) | AID 493012 | recombinant A3G, ssDNA deamination FAM/TAMRA fluorescence;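 active = inhibition of at least 40% at 20 µM, with no more than 30% in the related APOBEC3A deaminase screen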
FN deposition inh – fibronectin deposition inhibition; AID 743247; inhibition, % at 12.6 µM; actives 0.086% (n = 350,000); AH1F fibroblasts, Alexa488-fibronectin deposition fluorescence, overnight;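 active = mean inhibition across replicates of 30% or more, regardless of how many single replicates reach that level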
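Assay system: AH1F fibroblasts assembling fluorescent fibronectin matrix; Amount: 10000 AH1F cells per well; Buffer or medium: DMEM, 2% serum; Probe or stimulus: Alexa488-fibronectin, 24 nM final in well; Doses: single compound dose, delivered by pin transfer; Incubation: 1 h adhesion, overnight exposure; Measured by: fluorescence 485/525 nm; Read-out: fibronectin deposition inhibition.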
ABHD5 PLIN5 PPI – blocks binding of human ABHD5 to perilipin-5; Q00G26+Q8WTS1; AID 602281; Split G. princeps luciferase complementation, luminescence, 4 h; inhibition, % at 4 µM; actives 0.78% (n = 360,000);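 active = inhibition above the mean inhibition across every tested compound plus 3 SD, cut at about 22% in these data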
Target sequence (Q00G26 whole entry, looked up): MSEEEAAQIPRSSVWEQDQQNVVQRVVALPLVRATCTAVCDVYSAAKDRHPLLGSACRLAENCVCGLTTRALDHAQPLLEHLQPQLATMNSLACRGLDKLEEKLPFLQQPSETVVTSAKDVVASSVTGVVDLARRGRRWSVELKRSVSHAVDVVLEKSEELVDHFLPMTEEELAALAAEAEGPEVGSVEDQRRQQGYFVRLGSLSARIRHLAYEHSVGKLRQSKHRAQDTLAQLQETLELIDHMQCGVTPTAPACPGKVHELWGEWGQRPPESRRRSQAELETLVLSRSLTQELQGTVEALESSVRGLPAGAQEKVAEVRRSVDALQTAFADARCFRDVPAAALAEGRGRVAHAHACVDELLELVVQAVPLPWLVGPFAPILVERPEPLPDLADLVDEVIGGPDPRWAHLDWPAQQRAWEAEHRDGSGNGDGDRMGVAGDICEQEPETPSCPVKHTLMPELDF
Target sequence (Q8WTS1 whole entry, looked up): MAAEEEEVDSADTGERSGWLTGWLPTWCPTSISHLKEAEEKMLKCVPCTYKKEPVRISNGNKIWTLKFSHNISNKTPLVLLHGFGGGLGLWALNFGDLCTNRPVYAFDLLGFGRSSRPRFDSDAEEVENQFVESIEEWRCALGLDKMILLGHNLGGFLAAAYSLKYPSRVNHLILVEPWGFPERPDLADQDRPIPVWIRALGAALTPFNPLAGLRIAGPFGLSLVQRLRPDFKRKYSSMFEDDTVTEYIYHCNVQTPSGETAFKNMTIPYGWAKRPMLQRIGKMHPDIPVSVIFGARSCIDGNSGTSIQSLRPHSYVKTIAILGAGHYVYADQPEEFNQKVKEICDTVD
A3A conf – APOBEC3A (human) deaminase inhibition, confirmed; shares compounds with A3A deaminase; inhibition, % at 20 µM; AID 493151; actives 63% (n = 1,400); recombinant A3A, ssDNA deaminase UDG fluorescence assay;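 active = inhibition reaching a set limit, 80% of the first screen's cutoff, at 20 µM in any replicate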
UDG ctr A3A – counter-screen for APOBEC3A inhibitors: UDG; shares compounds with A3A deaminase; UDG counterscreen, FAM/TAMRA uracil oligo fluorescence; inhibition, % at 20 µM; 1,000 tested, under 10 active; call rule not given here
Large screens that a line does not name were inactive (follow-up assays come after a bar, where shown). A selection: hits, their analogues and other compounds. The true share with any hit is near 1.2%.

CCCOc1ccc(C(=O)Nc2ccccc2[N+](=O)[O-])cc1	A3A deaminase 76 (no result: FN deposition inh) | A3A conf inactive | UDG ctr A3A inactive
COc1cc(OC)c(C2CC(=O)N3CN(c4ccccc4)CSC3=C2C#N)cc1OC (configuration not stated)	none
CCn1c(=N)n(CC(=O)c2ccc(Cl)c(Cl)c2)c2ccccc21	none
Cc1cc(Br)ccc1NC(=O)CN(C)C(=O)Cn1c(=O)cnc2ccccc21	A3A deaminase 66.3 | A3A conf 52.2 | UDG ctr A3A inactive
C[C@H](NC(=O)c1ccccc1Cl)C(=O)NCc1cccs1	A3A deaminase 59.3 | A3A conf inactive
CCNC(=O)C[C@H]1CC[C@@H]2[C@@H](COc3ccc(NC(C)=O)cc3C(=O)N2C)O1	none (no result: A3A deaminase, APOBEC3G inh, ABHD5 PLIN5 PPI)
CCCN1C[C@H](C)[C@@H](OC)CN(C)C(=O)c2cc(NC(=O)Nc3c(C)noc3C)ccc2OC[C@H]1C	none (no result: A3A deaminase, APOBEC3G inh, ABHD5 PLIN5 PPI)
O=C(Nc1ccc(Br)cn1)c1coc(=O)c(Br)c1	A3A deaminase 62.1 | A3A conf 20.8 | UDG ctr A3A inactive
CCOC(=O)c1ccc2c(c1)n(CC)c(C)[n+]2CC	A3A deaminase 72.5 (no result: FN deposition inh) | A3A conf 68.8 | UDG ctr A3A inactive
CC(=O)N1CCN(C(=O)CCN(c2ccccc2)S(=O)(=O)c2ccc(C)cc2)CC1	none
COc1ccc(C(=S)N2CCN(c3ccccc3Cl)CC2)cc1OC	none
O=C(C[C@@H]1C[C@@H]2c3cc(NC(=O)NC4CCCC4)ccc3O[C@@H]2[C@H](CO)O1)NCCc1ccccc1	none (no result: A3A deaminase, APOBEC3G inh, ABHD5 PLIN5 PPI)
O=C(Cn1c2[n+](c3ccc(C(F)(F)F)cc31)CCCCC2)Nc1ccccc1	A3A deaminase 59.7 | A3A conf 62.4 | UDG ctr A3A inactive
CO[C@@H]1CN(C)C(=O)c2cc(NC(=O)C3CC3)ccc2OC[C@@H](C)N(CCc2ccccc2)C[C@@H]1C	none (no result: A3A deaminase, APOBEC3G inh, ABHD5 PLIN5 PPI)
O=C(CC1(O)C(=O)Nc2ccccc21)c1ccc2c(c1)OCO2 (configuration not stated)	A3A deaminase 79 (no result: FN deposition inh) | A3A conf inactive | UDG ctr A3A inactive
CC(C)C(C)NC(=O)CSc1ccc(S(=O)(=O)N2CCOCC2)cn1 (configuration not stated)	none
CCOc1ccc(/C=C/C(=O)c2ccc(-c3ccccc3)cc2)cc1	none (no result: FN deposition inh)
CCN(CC)CCCN=C1N[C@@H](c2cccc(F)c2)C(C(=O)OC)=C(C)N1Cc1ccccc1	A3A deaminase 46 | A3A conf 82 | UDG ctr A3A inactive
COc1cccc2c1C(=O)c1c(O)c3c(c(O)c1C2=O)C[C@](O)(C(C)=O)C[C@H]3O[C@@H]1C[C@@H](N)[C@@H](O)[C@@H](C)O1	A3A deaminase 50 | A3A conf 42
COc1ccc(/C=C(\NC(=O)c2ccccc2)C(=O)OC[C@@H]2CCC[N+]3(C)CCCCC23)cc1OC (some centres not stated)	A3A deaminase 67 | A3A conf 67 | UDG ctr A3A inactive
CC1(C)Cc2c(C#N)c(N3CCOCC3)nc(-c3ccccc3)c2CO1	none (no result: FN deposition inh)
COc1ccc(C(=O)NC2CCN(CC(=O)N3CCCCC3)CC2)cc1	A3A deaminase 41 | A3A conf inactive
COC(=O)C1=C(C)N(CC2CC2)C(=NCc2cc(OC)c(OC)c(OC)c2)N[C@H]1c1ccccc1	A3A deaminase 46.6 (no result: FN deposition inh) | A3A conf 55.5 | UDG ctr A3A inactive
CCN1C(=NCCc2c[nH]c3ccccc23)N[C@@H](c2ccccc2)[C@H](C(=O)OC)[C@H]1C	A3A deaminase 51 | A3A conf 45 | UDG ctr A3A inactive
CCCc1cn(CC[C@@H]2CC[C@@H](NC(=O)C3CCCC3)[C@@H](CO)O2)nn1	none (no result: A3A deaminase, APOBEC3G inh, ABHD5 PLIN5 PPI)
COc1ccccc1-c1cn(CC[C@@H]2CC[C@@H](NC(=O)C3CCCCC3)[C@H](CO)O2)nn1	none (no result: A3A deaminase, APOBEC3G inh, ABHD5 PLIN5 PPI)
COc1ccc(CC(=O)N/N=C/c2ccc(-c3cccc(C(=O)O)c3)o2)cc1OC	A3A deaminase 41.8 | A3A conf inactive
COCC(=O)N1[C@@H](CO)[C@@H](c2ccc(-c3ccccc3OC)cc2)C12CN(C(C)=O)C2	none (no result: A3A deaminase, APOBEC3G inh, ABHD5 PLIN5 PPI)
CCN1C(=NCCCCO)N[C@@H](c2cccc(F)c2)C(C(=O)OC)=C1C	A3A deaminase 51 | A3A conf 58 | UDG ctr A3A inactive
CN1/C(=C/c2cccc[n+]2C)Sc2ccccc21	A3A deaminase 62 | A3A conf 87 | UDG ctr A3A inactive
CCCCC1(C)OC(=O)C(=Cc2ccc(-c3ccc(Cl)c(C(=O)O)c3)o2)C(=O)O1 (configuration not stated)	A3A deaminase 54.6 | A3A conf 30.0 | UDG ctr A3A inactive
O=C(N/N=C/c1cccnc1)c1ccc2c(c1)OCO2	none
CCn1c(/C=C/N(C(C)=O)c2ccccc2)[n+](CC)c2ccc(Cl)cc21	A3A deaminase 63.0 | A3A conf 64.5 | UDG ctr A3A inactive
CCOc1ccc(S(=O)(=O)N(CC(=O)N/N=C/c2ccc(-c3ccc([N+](=O)[O-])cc3)o2)c2ccccc2)cc1	A3A deaminase 66 (no result: FN deposition inh) | A3A conf 37 | UDG ctr A3A inactive
CC1CCCC(NC(=O)NC(=O)COC(=O)c2ccc(O)cc2O)C1C (configuration not stated)	A3A deaminase 84.6 | A3A conf 32.6 | UDG ctr A3A inactive
CSC1=NSC2=NC(=O)/C(=C/c3coc4ccc(O)cc4c3=O)C(=N)N12	A3A deaminase 45.1 | A3A conf 36.1 | UDG ctr A3A inactive
COc1cc(Nc2cccc[n+]2C)cc(OC)c1OC	A3A deaminase 69 | A3A conf 62 | UDG ctr A3A inactive
Cc1ccc(C(=O)Nc2cc(Cl)ccc2-n2cncn2)o1	A3A deaminase 41.5 | A3A conf 47.9 | UDG ctr A3A inactive
COC(CNC(=O)C1CCCN1C(=O)OCc1ccccc1)OC (configuration not stated)	none (no result: A3A deaminase, APOBEC3G inh)
CCCNC(=O)C[C@@H]1CC[C@@H]2[C@H](COC[C@H](O)CN2C(=O)C2CCOCC2)O1	none (no result: A3A deaminase, APOBEC3G inh, ABHD5 PLIN5 PPI)
NC(=O)c1ccc(NC(=O)COC(=O)c2ccc3c(c2)OCO3)cc1	none
COc1ccc(NC(=O)c2ccc(-n3cncn3)c([N+](=O)[O-])c2)cc1	none
COc1ccc(-c2n[nH]c(=S)n2/N=C/c2cccn2C)cc1	none
C[C@@H]1CN([C@@H](C)CO)C(=O)c2cc(/C=C/c3ccccc3)cnc2O[C@H]1CN(C)Cc1ccccc1	none (no result: A3A deaminase, APOBEC3G inh, ABHD5 PLIN5 PPI)
COc1cccc(S(=O)(=O)N[C@@H]2C=C[C@H](CC(=O)NC3Cc4ccccc4C3)O[C@@H]2CO)c1	none (no result: A3A deaminase, APOBEC3G inh, ABHD5 PLIN5 PPI)
Nc1ccc(Nc2ccccc2)c(S(=O)(=O)O)c1	A3A deaminase 67 | A3A conf 57 | UDG ctr A3A inactive
